Assay results collected from several papers.
Each line is one published result; the experiments were not run side by side.
Target: Delta-type opioid receptor (OPRD1, Homo sapiens, UniProt P41143)

Compound	read-out	method	setting	Ki [nM]
CN(C)C1(CNC(=O)/N=N/c2ccc(F)cc2)CCCCC1	cell-free assay	–	–	12000
CCCC[C@@H](NC(=O)[C@@H](N)Cc1c(C)cc(O)cc1C)C(=O)NCC(=O)N[C@@H](Cc1ccc(F)cc1)C(=O)N(C)CCC[C@@]1(c2ccc(F)cc2)OCc2cc(C#N)ccc21	cell-free assay	–	–	0.8
CCCCC/C=C\C/C=C\C/C=C\C/C=C\CCCC(=O)O	ligand displacement	radioligand	cell membranes	4800
CCCCCCCCC[C@@H]1CC(=O)NCC(=O)N[C@H](Cc2ccc(O)cc2)C(=O)NCC(=O)N[C@@H](Cc2ccccc2)C(=O)O1	ligand displacement	radioligand	–	21000
C[C@@H](NC(=O)[C@@H](N)Cc1ccc(O)cc1)C(=O)NCC(=O)N[C@@H](Cc1ccccc1)C(=O)N(C)CCC[C@@]1(c2ccc(F)cc2)OCc2cc(C#N)ccc21	cell-free assay	–	–	57
COc1ccsc1CNCC[C@@]1(c2ccccn2)CCOC2(CCCC2)C1	cell-free assay	–	–	1400
Cc1cc(/N=N/C(=O)NCC2(N(C)C)CCCCC2)ccc1F	cell-free assay	–	–	30000
Cc1ccc(CNC(=O)CNC(=O)[C@@H]2Cc3ccccc3CN2C(=O)[C@@H](N)Cc2c(C)cc(O)cc2C)cc1	ligand displacement	radioligand	cell membranes	0.31
C[C@@H](NC(=O)[C@@H](N)Cc1ccc(O)cc1)C(=O)NCC(=O)N[C@H](CC(=O)NNC(=O)C[C@H](Cc1ccccc1)NC(=O)CNC(=O)[C@@H](C)NC(=O)[C@@H](N)Cc1ccc(O)cc1)Cc1ccccc1	ligand displacement	radioligand	–	0.72
Cc1cc(O)cc(C)c1C[C@H](N)C(=O)N1Cc2ccccc2C[C@H]1C(=O)NCC(=O)NCc1ccc([N+](=O)[O-])cc1	ligand displacement	radioligand	cell membranes	0.39
Oc1ccc2c3c1O[C@H]1c4ncc(-c5ccccc5)cc4C[C@@]4(OCCCc5cccnc5)[C@@H](C2)N(CC2CC2)CC[C@]314	ligand displacement	radioligand	cell membranes	5.89
Cc1cc(O)cc(C)c1C[C@H](N)C(=O)N1Cc2ccccc2C[C@H]1C(=O)NCC(=O)NCc1ccc(Cl)cc1	ligand displacement	radioligand	cell membranes	0.26
C[C@@H](NC(=O)[C@@H](N)Cc1ccc(O)cc1)C(=O)NCC(=O)N[C@@H](Cc1ccc(Cl)cc1)C(=O)N(C)CCC[C@@]1(c2ccc(F)cc2)OCc2cc(C#N)ccc21	cell-free assay	–	–	1.6
